Measurements taken from publication PMC9486889 (Japanese Journal of Clinical Oncology, 2022).

Assays:
[1] = Cardiovascular assessments; type: in vivo, Japanese patients
[2] = tested on: relapsed or refractory non-Hodgkin's lymphoma; experiment: Anti-tumor activity; type: in vivo, Japanese patients
HDAC1 = conditions: cited from earlier work
HDAC3 = conditions: cited from earlier work
[3] = Plasma and urine pharmacokinetics, Cycle 1; type: in vivo, Japanese patients
How it was run: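 Oral 30 or 40 mg BIW. In Cycle 1, plasma was sampled on Days 1 and 25 from pre-dose to 72 h post-dose. Urine was collected in three 24-h intervals after the Day 1 and Day 25 doses. Parent drug and metabolites were measured by LC/MS–MS. The PK population received ≥1 Cycle 1 dose and had ≥1 measured post-dose concentration.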

HDAC2 = conditions: cited from earlier work
HDAC10 = conditions: cited from earlier work
[4] = 40 mg BIW cohort, seven patients
[5] = NHL other than ATL, 30 mg BIW, 5 patients
[6] = NHL other than ATL, 40 mg BIW, 3 patients

Nc1cc(F)ccc1NC(=O)c1ccc(CNC(=O)/C=C/c2cccnc2)cc1 [HBI-8000, tucidinostat]
Absolute QTcF >450 ms ([1]; 30 mg BIW cohort): three | QTcF increase of >30 ms from baseline ([1]; 40 mg BIW cohort): three | Absolute QTcF prolonged to >500 ms ([1]; both cohorts): none | QTcF increase >60 ms from baseline ([1]; both cohorts): none | Stable disease after the first cycle ([2]; 30 mg BIW cohort): three of six | Disease control (CR + CRu + PR + SD) ([2]; 30 mg BIW cohort, six patients): 66.7% | ORR ([2]; 30 mg BIW cohort, six patients): 16.7% | Objective response ([2]; 40 mg BIW cohort): five of seven | Partial responders with adult T-cell leukemia-lymphoma ([2]; 40 mg BIW cohort): three | Disease control (CR + CRu + PR + SD) [2, 4]: 100% | ORR [2, 4]: 71.4% | Best overall response: PR ([2]; ATL, 30 mg BIW, 1 patient): 0 (0) n (%) | Best overall response: SD ([2]; ATL, 30 mg BIW, 1 patient): 1 (100) n (%) | Disease control (CR, PR or SD) ([2]; ATL, 30 mg BIW, 1 patient): 1 (100) n (%) | Objective response (CR or PR) ([2]; ATL, 30 mg BIW, 1 patient): 0 (0.0) n (%) | Best overall response: PR ([2]; ATL, 40 mg BIW, 4 patients): 3 (75.0) n (%) | Best overall response: SD ([2]; ATL, 40 mg BIW, 4 patients): 1 (25.0) n (%) | Disease control (CR, PR or SD) ([2]; ATL, 40 mg BIW, 4 patients): 4 (100) n (%) | Objective response (CR or PR) ([2]; ATL, 40 mg BIW, 4 patients): 3 (75.0) n (%) | Objective response ([2]; NHL other than ATL, 30 mg BIW cohort): 20% | Best overall response: CR [2, 5]: 0 (0) n (%) | Best overall response: CRu [2, 5]: 1 (20.0) n (%) | Best overall response: PD [2, 5]: 2 (40.0) n (%) | Best overall response: SD [2, 5]: 2 (40.0) n (%) | Disease control (CR, CRu, PR or SD) [2, 5]: 3 (60.0) n (%) | Objective response (CR, CRu or PR) [2, 5]: 1 (20.0) n (%) | Objective response ([2]; NHL other than ATL, 40 mg BIW cohort): 66.7% | Best overall response: CR [2, 6]: 1 (33.3) n (%) | Best overall response: CRu [2, 6]: 1 (33.3) n (%) | Best overall response: PD [2, 6]: 0 (0) n (%) | Best overall response: SD [2, 6]: 1 (33.3) n (%) | Disease control (CR, CRu, PR or SD) [2, 6]: 3 (100) n (%) | Objective response (CR, CRu or PR) [2, 6]: 2 (66.7) n (%) | Responses in patients with ATL ([2]; both cohorts): three out of five | Inhibition of HDAC activity (HDAC1): selectively inhibits | Inhibition of HDAC activity (HDAC3): selectively inhibits | Administered dose excreted unchanged in urine over the dosing interval, average ([3]; 30 mg cohort): 25.3% | Administered dose excreted unchanged in urine over the dosing interval, average ([3]; 40 mg cohort): 21.9% | half-life ([3]; human, plasma, oral, 40 mg, Mean t1/2, 30 and 40 mg, Days 1 and 25): 1030 to 1300 min | AUC(0-inf) ([3]; human, plasma, po, 30 mg): 4000 ng·h/mL | AUC(0-inf) ([3]; human, plasma, po, 40 mg): 7160 ng·h/mL | Tmax ([3]; human, plasma, po, 40 mg, Median tmax, single and repeat oral administration, 30 and 40 mg): 2.42 to 5 h | Inhibition of HDAC activity (HDAC2): selectively inhibits | Inhibition of HDAC activity (HDAC10): selectively inhibits
